Measured values reported in ChEMBL document CHEMBL1914335, “Identification of a potent and selective σ₁ receptor agonist potentiating NGF-induced neurite outgrowth in PC12 cells” (Bioorg Med Chem, 2011).
pKi: −log10 of the molar value. Activity calls are given as the source filed them. The rule behind the calls is not given here.

Legend:
[1] = target: Sigma non-opioid intracellular receptor 1 (Cavia porcellus, UniProt Q60492); experiment: Displacement of [3H]-(+)-pentazocine from sigma1 receptor in guinea pig brain membrane after 150 mins by liquid scintillation counting; type: cell membranes
Sequence of Sigma non-opioid intracellular receptor 1 (Q60492 whole entry): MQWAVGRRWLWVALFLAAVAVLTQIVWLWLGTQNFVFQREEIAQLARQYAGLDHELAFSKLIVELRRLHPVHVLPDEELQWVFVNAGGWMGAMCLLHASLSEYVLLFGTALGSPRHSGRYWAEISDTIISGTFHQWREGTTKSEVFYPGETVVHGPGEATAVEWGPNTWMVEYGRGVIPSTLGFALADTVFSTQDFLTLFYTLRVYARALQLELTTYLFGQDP
How it was run: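 Membranes (500 µg protein) incubated with 3 nM [3H]-(+)-pentazocine and nine test concentrations in 50 mM Tris-HCl pH 7.4, 150 min at 37 °C. Nonspecific binding defined by 10 µM haloperidol. Samples filtered on PEI-presoaked GF/B filters and counted by liquid scintillation; Ki calculated from these curves.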

[2] = species on record: Sus scrofa; experiment: Displacement of [3H]-(+)-MK-801 from NMDA receptor PCP binding site in pig brain cortex assessed as residual binding at 10 uM after 150 mins by scintillation counting
How it was run: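 Pig brain cortex membranes (about 100 µg protein) incubated with 2 nM [3H]-(+)-MK-801 in 5 mM Tris-acetate/1 mM EDTA pH 7.5, 150 min at rt. Nonspecific binding with 10 µM (+)-MK-801. Filtration, then solid scintillator counting. Residual binding measured at 10 µM test compound.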

[3] = target: Kappa-type opioid receptor (Cavia porcellus) (UniProt P41144); experiment: Displacement of [3H]-U69593 from kappa opioid receptor in guinea pig brain membrane assessed as residual binding at 1 uM after 150 mins by liquid scintillation counting; type: cell membranes
Sequence of Kappa-type opioid receptor (Cavia porcellus) (P41144 whole entry): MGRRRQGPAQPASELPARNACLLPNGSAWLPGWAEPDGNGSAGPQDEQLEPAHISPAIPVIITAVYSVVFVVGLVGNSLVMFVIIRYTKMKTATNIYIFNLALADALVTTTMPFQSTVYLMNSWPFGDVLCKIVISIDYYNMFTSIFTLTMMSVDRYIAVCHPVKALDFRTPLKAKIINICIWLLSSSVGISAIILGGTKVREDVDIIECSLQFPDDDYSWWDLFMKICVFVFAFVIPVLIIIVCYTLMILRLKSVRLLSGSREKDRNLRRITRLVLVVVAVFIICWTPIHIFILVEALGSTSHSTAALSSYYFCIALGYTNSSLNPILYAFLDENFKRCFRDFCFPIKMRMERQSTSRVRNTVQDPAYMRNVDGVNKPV
How it was run: (§1)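 Guinea pig brain membranes (about 75 µg protein) incubated with 1 nM [3H]-U69,593 in 50 mM Tris, 8 mM MgCl2, pH 7.4, 150 min at 37 °C. Nonspecific binding with 10 µM unlabeled U69,593. Filtration, then solid scintillator counting in triplicate. Residual binding taken at 1 µM; otherwise IC50 from ≥6 concentrations, Ki by Cheng-Prusoff (Kd 0.69 nM).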

[4] = target: Mu-type opioid receptor (Cavia porcellus) (UniProt P97266); experiment: Displacement of [3H]-DAMGO from mu opioid receptor in guinea pig brain membrane assessed as residual binding at 1 uM after 150 mins by liquid scintillation counting; type: cell membranes
Sequence of Mu-type opioid receptor (Cavia porcellus) (P97266 whole entry): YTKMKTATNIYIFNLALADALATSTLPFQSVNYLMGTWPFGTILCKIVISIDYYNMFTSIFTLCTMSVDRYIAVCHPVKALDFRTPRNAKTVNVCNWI
How it was run: as §1, with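 “[3H]-DAMGO” for “[3H]-U69,593”, “MgCl2, 400 µM PMSF,” for “MgCl2,”, “naloxone.” for “unlabeled U69,593.”, “µM test compound;” for “µM;”, “0.57” for “0.69”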

[5] = Displacement of [3H]-DTG from sigma2 receptor in guinea pig brain membrane after 120 mins by liquid scintillation counting; type: cell membranes, Cavia porcellus
How it was run: (§2)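 For σ2, membranes (360 µg protein) incubated at rt for 120 min with 3 nM [3H]DTG plus 0.4 µM (+)-SKF10,047, with nine test concentrations in 50 mM Tris-HCl pH 8.0; nonspecific binding with 5 µM DTG. For σ1, 3 nM [3H]-(+)-pentazocine, 150 min at 37 °C, pH 7.4, haloperidol 10 µM. Both read by filtration and scintillation counting; Ki values derived.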

[6] = species on record: Cavia porcellus; experiment: Selectivity ratio of Ki for sigma2 receptor in guinea pig brain membrane to Ki for sigma1 receptor in guinea pig brain membrane; type: cell membranes; how it was run: as §2
[7] = target: Kappa-type opioid receptor (Cavia porcellus, UniProt P41144); experiment: Displacement of [3H]-U69593 from kappa opioid receptor in guinea pig brain membrane after 150 mins by liquid scintillation counting; type: cell membranes; how it was run: as §1
Sequence of Kappa-type opioid receptor (P41144 whole entry): as the sequence (P41144 whole entry) above

[8] = target: Mu-type opioid receptor (Cavia porcellus, UniProt P97266); experiment: Displacement of [3H]-DAMGO from mu opioid receptor in guinea pig brain membrane after 150 mins by liquid scintillation counting; type: cell membranes
Sequence of Mu-type opioid receptor (P97266 whole entry): as the sequence (P97266 whole entry) above
How it was run: as §1, with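 “[3H]-DAMGO” for “[3H]-U69,593”, “MgCl2, 400 µM PMSF,” for “MgCl2,”, “naloxone.” for “unlabeled U69,593.”, “µM test compound;” for “µM;”, “0.57” for “0.69”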

[9] = target: Sigma non-opioid intracellular receptor 1 (Rattus norvegicus) (UniProt Q9R0C9); experiment: Agonist activity at sigma1 receptor in rat PC12 cells assessed as cells with increase in NGF-induced neurite outgrowth at 0.25 uM after 5 days by phase contrast microscopy in presence of 5 uM sigma1 receptor antagonist BD-1063; type: functional, cell-based; settings: PC-12
Sequence of Sigma non-opioid intracellular receptor 1 (Rattus norvegicus) (Q9R0C9 whole entry): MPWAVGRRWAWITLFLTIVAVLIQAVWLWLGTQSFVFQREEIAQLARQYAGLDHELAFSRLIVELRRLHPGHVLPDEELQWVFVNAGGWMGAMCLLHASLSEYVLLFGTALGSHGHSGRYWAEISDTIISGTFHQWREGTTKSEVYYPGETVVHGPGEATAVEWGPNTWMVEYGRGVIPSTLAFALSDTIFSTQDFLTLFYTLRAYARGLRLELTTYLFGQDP
How it was run: (§3)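 PC12 cells grown at 37 °C, 5% CO2 in RPMI with 5% FBS and 10% horse serum. Replated at 0.25 × 10^4 cells/cm2 on poly-D-lysine glass coverslips. After 24 h, switched to 0.5% HS medium with NGF 2.5 ng/mL ± drug, BD-1063 at 5 µM final where used. After 5 days, fixed in 4% PFA. Cells with ≥1 neurite at least one cell-body diameter long were scored blind by two examiners; ≥3 independent experiments.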

[10] = target: Sigma non-opioid intracellular receptor 1 (Rattus norvegicus) (UniProt Q9R0C9); experiment: Agonist activity at sigma1 receptor in rat PC12 cells assessed as cells with increase in NGF-induced neurite outgrowth at 0.01 uM after 5 days by phase contrast microscopy; type: functional, cell-based; settings: PC-12; how it was run: as §3
[11] = target: Sigma non-opioid intracellular receptor 1 (Rattus norvegicus) (UniProt Q9R0C9); experiment: Agonist activity at sigma1 receptor in rat PC12 cells assessed as increase of NGF-induced neurite elongation at 0.25 uM after 5 days by phase contrast microscopy; type: functional, cell-based; settings: PC-12
How it was run: (§4)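 Culture conditions match the neurite-outgrowth note: PC12 cells on poly-D-lysine coverslips with NGF 2.5 ng/mL ± drug for 5 days, BD-1063 at 5 µM final where used. Cells were then fixed in 4% PFA and imaged by phase contrast, six fields per coverslip. Neurite length was traced from cell body to tip, measured blind by two examiners; ≥3 independent experiments; mean ± SEM.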

[12] = system: HaCaT; experiment: Cytotoxicity against human HaCaT cells at 1x10'-8 to 1x10'-5 M after 72 hrs by MTT assay; type: cell-based
How it was run: (§5)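 HaCaT cells plated at 5000/well. After 24 h, exposed to 1 × 10^-8 to 1 × 10^-5 for 48 or 72 h at 37 °C, 5% CO2, in medium with 5% FBS or serum-free (N = 6 each). Viability was read as optical density in an MTT-based assay.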

[13] = target: Sigma non-opioid intracellular receptor 1 (Rattus norvegicus) (UniProt Q9R0C9); experiment: Agonist activity at sigma1 receptor in rat PC12 cells assessed as decrease in NGF-induced neurite elongation at 0.25 uM after 5 days by phase contrast microscopy in presence of 5 uM sigma1 receptor antagonist BD-1064 relative to compound alone; type: functional, cell-based; design: scale not given: the % may be the effect or the level left; settings: PC-12, in the assay text read “BD-1063” for “BD-1064”; how it was run: as §4
[14] = system: HaCaT; experiment: Cytotoxicity against human HaCaT cells at 1x10'-8 to 1x10'-5 M after 48 hrs by MTT assay; type: cell-based; how it was run: as §5
[15] = system: PC-12; experiment: Cytotoxicity against rat PC12 cells; type: cell-based
[16] = target: Sigma non-opioid intracellular receptor 1 (Rattus norvegicus) (UniProt Q9R0C9); experiment: Agonist activity at sigma1 receptor in rat PC12 cells assessed as increase of NGF-induced neurite elongation at 0.05 uM after 5 days by phase contrast microscopy; type: functional, cell-based; settings: PC-12; how it was run: as §4
[17] = target: Sigma non-opioid intracellular receptor 1 (Rattus norvegicus) (UniProt Q9R0C9); experiment: Agonist activity at sigma1 receptor in rat PC12 cells assessed as increase of NGF-induced neurite length at 2.5 uM after 5 days by phase contrast microscopy; type: functional, cell-based; settings: PC-12; how it was run: as §4
[18] = target: Sigma non-opioid intracellular receptor 1 (Rattus norvegicus) (UniProt Q9R0C9); experiment: Agonist activity at sigma1 receptor in rat PC12 cells assessed as cells with increase in NGF-induced neurite outgrowth at 0.05 to 2.5 uM after 5 days by phase contrast microscopy; settings: PC-12
[19] = target: Sigma non-opioid intracellular receptor 1 (Rattus norvegicus) (UniProt Q9R0C9); experiment: Agonist activity at sigma1 receptor in rat PC12 cells assessed as cells with increase in NGF-induced neurite outgrowth at 2.5 uM after 5 days by phase contrast microscopy; type: functional, cell-based; settings: PC-12; how it was run: as §3
[20] = target: Sigma non-opioid intracellular receptor 1 (Rattus norvegicus) (UniProt Q9R0C9); experiment: Agonist activity at sigma1 receptor in rat PC12 cells assessed as cells with increase in NGF-induced neurite outgrowth at 0.05 uM after 5 days by phase contrast microscopy; type: functional, cell-based; settings: PC-12; how it was run: as §3
[21] = target: Sigma non-opioid intracellular receptor 1 (Rattus norvegicus) (UniProt Q9R0C9); experiment: Agonist activity at sigma1 receptor in rat PC12 cells assessed as cells with increase in NGF-induced neurite outgrowth at 0.25 uM after 5 days by phase contrast microscopy; type: functional, cell-based; settings: PC-12; how it was run: as §3

Row | SMILES | pKi [1] | Activity [2] | Activity [3] | Activity [4] | pKi [5] | Ratio Ki [6] | other results
1 | C/C(=C\CN1CCOCC1)c1ccccc1 | < 6.00 | 19% | 3% | 12% | < 6.00 | – | –
2 | COc1cccc(/C(C)=C/CN2CCCCC2)c1 | 7.04 | 0% | 22% | 21% | 6.53 | 3.2 | –
3 | C/C(=C\CN(C)C)c1ccccc1 | < 6.00 | 0% | 0% | 0% | < 6.00 | – | –
4 | COc1ccc(/C(C)=C/CN2CCCCC2)cc1 | 7.85 | 0% | 14% | 36% | 6.83 | 10.6 | –
5 | COc1ccc(/C(C)=C/CN(C)C)cc1 | 6.09 | 0% | 20% | 10% | < 6.00 | – | –
6 | COc1cccc(/C(C)=C/CN(C)C)c1 | < 6.00 | 60% | 5% | 17% | < 6.00 | – | –
7 | COc1ccc(/C(C)=C/CN2CCOCC2)cc1 | < 6.00 | 10% | 8% | 0% | < 6.00 | – | –
8 | C/C(=C\CN1CCCCC1)c1ccccc1 | 6.34 | 0% | 0% | 19% | 6.72 | 0.4 | –
9 | C/C(=C\CN(C)C)c1ccc2ccccc2c1 | – | – | – | – | 6.83 | 7.5 | –
10 | COc1cccc(/C(C)=C/CN(C)Cc2ccccc2)c1 | 8.00 | 8% | – | 49% | 6.79 | 16.3 | pKi [7]: 6.52
11 | O=C(OCCN1CCOCC1)C1(c2ccccc2)CCCCC1 | – | – | – | – | – | – | Activity [17]: inactive; Activity [19]: inactive; Activity [10]: inactive
12 | COc1cccc(/C(C)=C/CN2CCOCC2)c1 | < 6.00 | 20% | 10% | 46% | < 6.00 | – | –

The next lines start with results.

Row | pKi [1] | Activity [2] | Activity [3] | Activity [4] | pKi [5] | Ratio Ki [6] | SMILES | other results
13 | 8.02 | 31% | 15% | 44% | 6.64 | 23.9 | C/C(=C\CN1CCOCC1)c1ccc2ccccc2c1 | –
14 | 8.11 | 36% | – | 36% | 8.24 | 0.8 | COc1cccc(/C(C)=C/CN2CCC(Cc3ccccc3)CC2)c1 | pKi [7]: 6.67
15 | – | – | – | – | 6.06 | 111 | C/C(=C\CN(C)Cc1ccccc1)c1ccc2ccccc2c1 | –
16 | 8.28 | 27% | – | – | 6.81 | 29.5 | COc1ccc(/C(C)=C/CN(C)Cc2ccccc2)cc1 | pKi [7]: 6.71; pKi [8]: 7.04
17 | 9.15 | 25% | 36% | 0% | 6.99 | 147 | CC(CCN1CCCCC1)c1ccc(-c2ccccc2)cc1.Cl (racemic) | Activity [9]: 18.6%; Activity [10]: 23.4%; Activity [11]: 131 µm; Activity [12]: Non-toxic; Activity [13]: 31%; Activity [14]: Non-toxic; Activity [15]: Non-toxic
18 | 8.38 | 0% | – | – | 8.15 | 1.7 | COc1ccc(/C(C)=C/CN2CCC(Cc3ccccc3)CC2)cc1 | pKi [7]: 6.80; pKi [8]: 6.83
19 | 7.04 | 67% | – | – | 7.21 | 0.7 | C/C(=C\CN(C)Cc1ccccc1)c1ccccc1 | pKi [7]: 6.36; pKi [8]: 6.92
20 | – | – | – | – | 7.12 | 12 | C/C(=C\CN(C)Cc1ccccc1)c1ccc(-c2ccccc2)cc1 | –
21 | 7.64 | 17% | 10% | 38% | 7.80 | 0.7 | C/C(=C\CN1CCC(Cc2ccccc2)CC1)c1ccc2ccccc2c1 | –
22 | 9.07 | 32% | 6% | 0% | 6.95 | 129 | C/C(=C\CN1CCCCC1)c1ccc(-c2ccccc2)cc1 | Activity [16]: inactive; Activity [17]: inactive; Activity [18]: inactive; Activity [19]: inactive; Activity [20]: inactive; Activity [11]: inactive; Activity [21]: inactive
23 | 8.15 | 17% | 10% | 0% | 7.74 | 2.6 | C/C(=C\CN1CCC(Cc2ccccc2)CC1)c1ccc(-c2ccccc2)cc1 | –
24 | 8.97 | 0% | – | – | 8.26 | 5.1 | C/C(=C\CN1CCC(Cc2ccccc2)CC1)c1ccccc1 | pKi [7]: 6.72; pKi [8]: 6.82
25 | 7.94 | 69% | 10% | 52% | 6.41 | 33.3 | C/C(=C\CN1CCOCC1)c1ccc(-c2ccccc2)cc1 | –
26 | – | – | – | – | 6.97 | 75.7 | C/C(=C\CN(C)C)c1ccc(-c2ccccc2)cc1 | –
27 | 9.01 | 16% | 44% | 23% | 7.45 | 36.2 | C/C(=C\CN1CCCCC1)c1ccc2ccccc2c1 | –
